Measured values reported in ChEMBL document CHEMBL5058577, “EUbOPEN Chemogenomics Library 2 (Multiplex)” (2022).

Test system: Fibroblast
Experiment: Multiplex assay against human fibroblast
Assay type: toxicity, cell-based
Summary of the method: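 Compound was added to live cells that had been stained at seeding with Hoechst33342, BioTracker Green Microtubule Cytoskeleton Dye, MitoTracker Red and Annexin V Alexa Fluor 680, and imaging followed on a CQ1 microscope at 37°C and 5% CO2. CellPathfinder machine-learning gating divided cells into Hoechst high-intensity objects or normal cells, normal cells into healthy, pyknosed or fragmented nuclei, and pyknosed cells into mitotic or apoptotic. Tubulin, mitochondrial-mass and membrane-permeability phenotypes are per cents of healthy-nucleus cells.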

[1] = 12 h, 1 µM, compound concentration 1 uM, replicate 1
[2] = 12 h, 1 µM, compound concentration 1 uM, replicate 2
[3] = 12 h, 10 µM, compound concentration 10 uM, replicate 1
[4] = 12 h, 10 µM, compound concentration 10 uM, replicate 2
[5] = 24 h, 1 µM, compound concentration 1 uM, replicate 1
[6] = 24 h, 1 µM, compound concentration 1 uM, replicate 2
[7] = 24 h, 10 µM, compound concentration 10 uM, replicate 1
[8] = 24 h, 10 µM, compound concentration 10 uM, replicate 2
[9] = 48 h, 1 µM, compound concentration 1 uM, replicate 1
[10] = 48 h, 1 µM, compound concentration 1 uM, replicate 2
[11] = 48 h, 10 µM, compound concentration 10 uM, replicate 1
[12] = 48 h, 10 µM, compound concentration 10 uM, replicate 2

Compound: Cc1ccc(F)cc1C(=O)Nc1ccc(C(=O)N2Cc3cccn3Cc3ccccc32)c(Cl)c1 [LIXIVAPTAN]
- Population Apoptotic (%) [1]: 40%
- Population Fragmented Nuclei (%) [1]: 11%
- Population Healthy Nuclei (%) [1]: 73%
- Population Hoechst High Intensity Objects (%) [1]: 5%
- Population Membrane Permeable-Phenotype (%) [1]: 0%
- Population Mitochondria Different-Phenotype (%) [1]: 3%
- Population Mitotic Cells (%) [1]: 59%
- Population Normal (%) [1]: 94%
- Population Pyknosed Nuclei (%) [1]: 15%
- Population Tubulin-Different-Phenotype (%) [1]: 28%
- Total Cell Count [1]: 186
- Population Apoptotic (%) [2]: 50%
- Population Fragmented Nuclei (%) [2]: 30%
- Population Healthy Nuclei (%) [2]: 47%
- Population Hoechst High Intensity Objects (%) [2]: 3%
- Population Membrane Permeable-Phenotype (%) [2]: 1%
- Population Mitochondria Different-Phenotype (%) [2]: 9%
- Population Mitotic Cells (%) [2]: 50%
- Population Normal (%) [2]: 96%
- Population Pyknosed Nuclei (%) [2]: 21%
- Population Tubulin-Different-Phenotype (%) [2]: 38%
- Total Cell Count [2]: 117
- Population Apoptotic (%) [3]: 34%
- Population Fragmented Nuclei (%) [3]: 18%
- Population Healthy Nuclei (%) [3]: 58%
- Population Hoechst High Intensity Objects (%) [3]: 0%
- Population Membrane Permeable-Phenotype (%) [3]: 2%
- Population Mitochondria Different-Phenotype (%) [3]: 5%
- Population Mitotic Cells (%) [3]: 65%
- Population Normal (%) [3]: 99%
- Population Pyknosed Nuclei (%) [3]: 23%
- Population Tubulin-Different-Phenotype (%) [3]: 62%
- Total Cell Count [3]: 137
- Population Apoptotic (%) [4]: 31%
- Population Fragmented Nuclei (%) [4]: 27%
- Population Healthy Nuclei (%) [4]: 46%
- Population Hoechst High Intensity Objects (%) [4]: 5%
- Population Membrane Permeable-Phenotype (%) [4]: 6%
- Population Mitochondria Different-Phenotype (%) [4]: 10%
- Population Mitotic Cells (%) [4]: 68%
- Population Normal (%) [4]: 94%
- Population Pyknosed Nuclei (%) [4]: 25%
- Population Tubulin-Different-Phenotype (%) [4]: 72%
- Total Cell Count [4]: 179
- Population Apoptotic (%) [5]: 50%
- Population Fragmented Nuclei (%) [5]: 12%
- Population Healthy Nuclei (%) [5]: 73%
- Population Hoechst High Intensity Objects (%) [5]: 1%
- Population Membrane Permeable-Phenotype (%) [5]: 1%
- Population Mitochondria Different-Phenotype (%) [5]: 0%
- Population Mitotic Cells (%) [5]: 50%
- Population Normal (%) [5]: 98%
- Population Pyknosed Nuclei (%) [5]: 14%
- Population Tubulin-Different-Phenotype (%) [5]: 33%
- Total Cell Count [5]: 172
- Population Apoptotic (%) [6]: 32%
- Population Fragmented Nuclei (%) [6]: 33%
- Population Healthy Nuclei (%) [6]: 43%
- Population Hoechst High Intensity Objects (%) [6]: 3%
- Population Membrane Permeable-Phenotype (%) [6]: 5%
- Population Mitochondria Different-Phenotype (%) [6]: 5%
- Population Mitotic Cells (%) [6]: 67%
- Population Normal (%) [6]: 96%
- Population Pyknosed Nuclei (%) [6]: 23%
- Population Tubulin-Different-Phenotype (%) [6]: 52%
- Total Cell Count [6]: 126
- Population Apoptotic (%) [7]: 25%
- Population Fragmented Nuclei (%) [7]: 19%
- Population Healthy Nuclei (%) [7]: 63%
- Population Hoechst High Intensity Objects (%) [7]: 0%
- Population Membrane Permeable-Phenotype (%) [7]: 2%
- Population Mitochondria Different-Phenotype (%) [7]: 8%
- Population Mitotic Cells (%) [7]: 75%
- Population Normal (%) [7]: 99%
- Population Pyknosed Nuclei (%) [7]: 17%
- Population Tubulin-Different-Phenotype (%) [7]: 63%
- Total Cell Count [7]: 142
- Population Apoptotic (%) [8]: 51%
- Population Fragmented Nuclei (%) [8]: 26%
- Population Healthy Nuclei (%) [8]: 51%
- Population Hoechst High Intensity Objects (%) [8]: 5%
- Population Membrane Permeable-Phenotype (%) [8]: 11%
- Population Mitochondria Different-Phenotype (%) [8]: 12%
- Population Mitotic Cells (%) [8]: 48%
- Population Normal (%) [8]: 94%
- Population Pyknosed Nuclei (%) [8]: 22%
- Population Tubulin-Different-Phenotype (%) [8]: 82%
- Total Cell Count [8]: 174
- Population Apoptotic (%) [9]: 63%
- Population Fragmented Nuclei (%) [9]: 18%
- Population Healthy Nuclei (%) [9]: 68%
- Population Hoechst High Intensity Objects (%) [9]: 8%
- Population Membrane Permeable-Phenotype (%) [9]: 0%
- Population Mitochondria Different-Phenotype (%) [9]: 3%
- Population Mitotic Cells (%) [9]: 36%
- Population Normal (%) [9]: 91%
- Population Pyknosed Nuclei (%) [9]: 13%
- Population Tubulin-Different-Phenotype (%) [9]: 28%
- Total Cell Count [9]: 181
- Population Apoptotic (%) [10]: 50%
- Population Fragmented Nuclei (%) [10]: 37%
- Population Healthy Nuclei (%) [10]: 40%
- Population Hoechst High Intensity Objects (%) [10]: 0%
- Population Membrane Permeable-Phenotype (%) [10]: 4%
- Population Mitochondria Different-Phenotype (%) [10]: 11%
- Population Mitotic Cells (%) [10]: 50%
- Population Normal (%) [10]: 99%
- Population Pyknosed Nuclei (%) [10]: 21%
- Population Tubulin-Different-Phenotype (%) [10]: 53%
- Total Cell Count [10]: 111
- Population Apoptotic (%) [11]: 70%
- Population Fragmented Nuclei (%) [11]: 25%
- Population Healthy Nuclei (%) [11]: 62%
- Population Hoechst High Intensity Objects (%) [11]: 2%
- Population Membrane Permeable-Phenotype (%) [11]: 0%
- Population Mitochondria Different-Phenotype (%) [11]: 13%
- Population Mitotic Cells (%) [11]: 29%
- Population Normal (%) [11]: 97%
- Population Pyknosed Nuclei (%) [11]: 11%
- Population Tubulin-Different-Phenotype (%) [11]: 69%
- Total Cell Count [11]: 149
- Population Apoptotic (%) [12]: 73%
- Population Fragmented Nuclei (%) [12]: 36%
- Population Healthy Nuclei (%) [12]: 51%
- Population Hoechst High Intensity Objects (%) [12]: 5%
- Population Membrane Permeable-Phenotype (%) [12]: 6%
- Population Mitotic Cells (%) [12]: 26%
- Population Normal (%) [12]: 94%
- Population Tubulin-Different-Phenotype (%) [12]: 78%
- Total Cell Count [12]: 170
